Legend:
Lung [1] = assay: Biodistribution in CD1 mouse lung at 200 to 300 kBq, iv measured at 30 mins by gamma counting analysis; format: ADME, organism-based; details: in vivo, 0.5 h
Outline: (§1)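 Female CD-1 mice received 200–300 kBq [18F]radiotracer intravenously. Blood and urine were sampled under anaesthesia, then mice were killed by cervical dislocation at 5, 15, 30 or 60 min p.i. (n = 3; control at 60 min n = 7). Organs were removed and weighed, activity was gamma-counted, and uptake was expressed as % injected dose per g wet tissue.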

Zone of skin [2] = assay: Biodistribution in CD1 mouse skin at 200 to 300 kBq, iv measured at 15 mins by gamma counting analysis; format: ADME, organism-based; details: in vivo, 0.25 h; outline: as §1
Mus musculus [3] = assay: Biodistribution in CD1 mouse adrenal at 200 to 300 kBq, iv measured at 15 mins by gamma counting analysis; format: ADME, organism-based, Adrenal gland; details: in vivo, 0.25 h
Outline: (§2)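 Female CD-1 mice, 200–300 kBq radiotracer given iv, n = 3 per time point. Animals anaesthetised for blood and urine sampling, then killed by cervical dislocation at 5, 15, 30 or 60 min p.i. Organs removed, weighed and gamma-counted; uptake expressed as % injected dose per g wet tissue.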

Spleen [4] = assay: Biodistribution in CD1 mouse spleen at 200 to 300 kBq, iv measured at 15 mins by gamma counting analysis; format: ADME, organism-based; details: in vivo, 0.25 h; outline: as §1
[5] = Biodistribution in CD1 mouse urine at 200 to 300 kBq, iv measured at 15 mins by gamma counting analysis; format: ADME, organism-based; details: in vivo, 0.25 h
Outline: (§3)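 Female CD-1 mice given 200–300 kBq tracer intravenously. Animals anaesthetised for blood and urine sampling, then killed by cervical dislocation at 5, 15, 30 or 60 min (n = 3 per time; n = 7 at 60 min). Organs removed and weighed, activity gamma-counted, expressed as % injected dose per g wet weight. Blocking arm: 10 mg/kg i.p. in 0.9% saline, 10 min before tracer; two-tailed unpaired t test versus control.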

Heart [6] = assay: Biodistribution in CD1 mouse heart at 200 to 300 kBq, iv measured at 15 mins by gamma counting analysis; format: ADME, organism-based; details: in vivo, 0.25 h; outline: as §2
Muscle tissue = assay: Biodistribution in CD1 mouse muscle at 200 to 300 kBq, iv measured at 5 mins by gamma counting analysis; format: ADME, organism-based; details: in vivo; outline: as §1
Femur = assay: Biodistribution in CD1 mouse femur at 200 to 300 kBq, iv measured at 5 mins by gamma counting analysis; format: ADME, organism-based; details: in vivo; outline: as §2
Zone of skin [7] = assay: Biodistribution in CD1 mouse skin at 200 to 300 kBq, iv measured at 5 mins by gamma counting analysis; format: ADME, organism-based; details: in vivo; outline: as §1
Mus musculus [8] = assay: Biodistribution in CD1 mouse adrenal at 200 to 300 kBq, iv measured at 5 mins by gamma counting analysis; format: ADME, organism-based, Adrenal gland; details: in vivo; outline: as §2
[9] = Biodistribution in CD1 mouse urine at 200 to 300 kBq, iv measured at 5 mins by gamma counting analysis; format: ADME, organism-based; details: in vivo; outline: as §3
Liver [10] = assay: Biodistribution in CD1 mouse liver at 200 to 300 kBq, iv measured at 5 mins by gamma counting analysis; format: ADME, organism-based; details: in vivo; outline: as §1
Brain [11] = assay: Biodistribution in CD1 mouse brain at 200 to 300 kBq, iv measured at 5 mins by gamma counting analysis; format: ADME, organism-based; details: in vivo; outline: as §2
[12] = Biodistribution in CD1 mouse urine at 200 to 300 kBq, iv measured at 60 mins by gamma counting analysis in presence of SSR180711; format: ADME, organism-based; details: in vivo, 1 h; outline: as §3
Liver [13] = assay: Biodistribution in CD1 mouse liver at 200 to 300 kBq, iv measured at 60 mins by gamma counting analysis in presence of SSR180711; format: ADME, organism-based; details: in vivo, 1 h
Outline: (§4)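 Blocking design in female CD-1 mice, n = 7 per group. The blocker was given at 10 mg kg^-1 i.p. in 0.9% saline 10 min before i.v. 200–300 kBq [18F]radiotracer. Mice were killed at 60 min p.i. and organs weighed and gamma-counted as % ID per g wet weight. Blocked groups were compared with controls by two-tailed independent Student's t test.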

Lung [14] = assay: Biodistribution in CD1 mouse lung at 200 to 300 kBq, iv measured at 60 mins by gamma counting analysis in presence of SSR180711; format: ADME, organism-based; details: in vivo, 1 h; outline: as §4
Heart [15] = assay: Biodistribution in CD1 mouse heart at 200 to 300 kBq, iv measured at 60 mins by gamma counting analysis in presence of SSR180711; format: ADME, organism-based; details: in vivo, 1 h
Outline: (§5)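 Blocking study in female CD-1 mice, n = 7 per blocker, with a matching control group. SSR180711 or NS6740 given at 10 mg kg⁻¹ ip in 0.9% saline 10 min before iv radiotracer (200–300 kBq). Organs taken at 60 min p.i., weighed and gamma-counted; uptake as % ID per g wet weight. Compared with control by two-tailed independent Student's t test.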

Brain [16] = assay: Biodistribution in CD1 mouse brain at 200 to 300 kBq, iv measured at 60 mins by gamma counting analysis in presence of SSR180711; format: ADME, organism-based; details: in vivo, 1 h; outline: as §5
Urinary bladder [17] = assay: Biodistribution in CD1 mouse bladder at 200 to 300 kBq, iv measured at 60 mins by gamma counting analysis; format: ADME, organism-based; details: in vivo, 1 h; outline: as §2
Spleen [18] = assay: Biodistribution in CD1 mouse spleen at 200 to 300 kBq, iv measured at 60 mins by gamma counting analysis; format: ADME, organism-based; details: in vivo, 1 h; outline: as §1
[19] = Biodistribution in CD1 mouse urine at 200 to 300 kBq, iv measured at 60 mins by gamma counting analysis; format: ADME, organism-based; details: in vivo, 1 h; outline: as §3
Kidney = assay: Biodistribution in CD1 mouse kidney at 200 to 300 kBq, iv measured at 60 mins by gamma counting analysis; format: ADME, organism-based; details: in vivo, 1 h; outline: as §2
Mus musculus [20] = assay: Biodistribution in CD1 mouse large intestine at 200 to 300 kBq, iv measured at 60 mins by gamma counting analysis; format: ADME, organism-based; details: in vivo, 1 h; outline: as §2
Stomach = assay: Biodistribution in CD1 mouse stomach at 200 to 300 kBq, iv measured at 60 mins by gamma counting analysis; format: ADME, organism-based; details: in vivo, 1 h; outline: as §1
Lung [21] = assay: Biodistribution in CD1 mouse lung at 200 to 300 kBq, iv measured at 60 mins by gamma counting analysis; format: ADME, organism-based; details: in vivo, 1 h; outline: as §1
Heart [22] = assay: Biodistribution in CD1 mouse heart at 200 to 300 kBq, iv measured at 60 mins by gamma counting analysis; format: ADME, organism-based; details: in vivo, 1 h; outline: as §2
Blood = assay: Biodistribution in CD1 mouse blood at 200 to 300 kBq, iv measured at 60 mins by gamma counting analysis; format: ADME, organism-based; details: in vivo, 1 h; outline: as §2
Mus musculus [23] = assay: Biodistribution in CD1 mouse adrenal at 200 to 300 kBq, iv measured at 30 mins by gamma counting analysis; format: ADME, organism-based, Adrenal gland; details: in vivo, 0.5 h; outline: as §2
Mus musculus [24] = assay: Biodistribution in CD1 mouse thymus at 200 to 300 kBq, iv measured at 30 mins by gamma counting analysis; format: ADME, organism-based; details: in vivo, 0.5 h; outline: as §1
Spleen [25] = assay: Biodistribution in CD1 mouse spleen at 200 to 300 kBq, iv measured at 30 mins by gamma counting analysis; format: ADME, organism-based; details: in vivo, 0.5 h; outline: as §1
Urinary bladder [26] = assay: Biodistribution in CD1 mouse bladder at 200 to 300 kBq, iv measured at 30 mins by gamma counting analysis; format: ADME, organism-based; details: in vivo, 0.5 h; outline: as §2
[27] = Biodistribution in CD1 mouse urine at 200 to 300 kBq, iv measured at 30 mins by gamma counting analysis; format: ADME, organism-based; details: in vivo, 0.5 h; outline: as §3
Liver [28] = assay: Biodistribution in CD1 mouse liver at 200 to 300 kBq, iv measured at 30 mins by gamma counting analysis; format: ADME, organism-based; details: in vivo, 0.5 h; outline: as §1

In the case of `O=C(Oc1ccc(Br)cc1)N1CCN2CCC1CC2` [SSR180711], the Drug uptake (Lung [1]) is reported as 6.78 % ID/g, the Drug uptake (Zone of skin [2]) is reported as 1.4 % ID/g and the Drug uptake (Mus musculus [3]) is reported as 5.65 % ID/g. The Drug uptake (Spleen [4]) was 8.23 % ID/g, the Drug uptake [5] was 122 % ID/g and the Drug uptake (Heart [6]) was 2.96 % ID/g. For the same compound, the Drug uptake (Muscle tissue) was 1.59 % ID/g, the Drug uptake (Femur) was 1.45 % ID/g and the Drug uptake (Zone of skin [7]) was 0.81 % ID/g. It also gave a Drug uptake (Mus musculus [8]) of 5.78 % ID/g, a Drug uptake [9] of 23.9 % ID/g and a Drug uptake (Liver [10]) of 6.29 % ID/g. For the same compound, the Drug uptake (Brain [11]) was 0.16 % ID/g, the Drug uptake [12] was 270 % ID/g and the Drug uptake (Liver [13]) was 6.45 % ID/g. For the same compound, the Drug uptake (Lung [14]) was 4.41 % ID/g, the Drug uptake (Heart [15]) was 1.81 % ID/g and the Drug uptake (Brain [16]) was 0.15 % ID/g. The Drug uptake (Urinary bladder [17]) was 1.88 % ID/g, the Drug uptake (Spleen [18]) was 7.46 % ID/g and the Drug uptake [19] was 152 % ID/g. The Drug uptake (Kidney) was 10.4 % ID/g, the Drug uptake (Mus musculus [20]) was 5.02 % ID/g and the Drug uptake (Stomach) was 8.13 % ID/g. The Drug uptake (Lung [21]) was 4.88 % ID/g, the Drug uptake (Heart [22]) was 1.84 % ID/g and the Drug uptake (Blood) was 0.78 % ID/g. For the same compound, the Drug uptake (Mus musculus [23]) was 4.61 % ID/g, the Drug uptake (Mus musculus [24]) was 2.6 % ID/g and the Drug uptake (Spleen [25]) was 7.5 % ID/g. The Drug uptake (Urinary bladder [26]) was 2.08 % ID/g, the Drug uptake [27] was 123 % ID/g and the Drug uptake (Liver [28]) was 8.51 % ID/g.

Source: ChEMBL document CHEMBL2380270, “Radiosynthesis and first evaluation in mice of [(18)F]NS14490 for molecular imaging of α7 nicotinic acetylcholine receptors” (Bioorg Med Chem, 2013)
